From ChEMBL document CHEMBL4339209, “Chemical modifications of imidazole-containing alkoxyamines increase C-ON bond homolysis rate: Effects on their cytotoxic properties in glioblastoma cells” (Bioorg Med Chem, 2019) come the findings set out here.

Structures are written as SMILES.

Data set [1] in a line: Stability in H2O/MeOH buffered with HEPES/NaCl at pH 7.4 assessed as temperature. The data set is classed as physicochemical. Particulars: buffer.
The nature of data set [2]: Half life in H2O/MeOH buffered with HEPES/NaCl at pH 7.4 in presence of alkyl radical scavenger TEMPOR by 31P[1H]-NMR analysis. It is filed as physicochemical. Particulars: for t1/2: buffer; for half-life: H2O/MeOH buffered with HEPES/NaCl.
A short description of data set [3]: n-octanol/phosphate buffered saline partition coefficient, log D of the compound at pH 7.4 by shake-flask method. The data set is classed as physicochemical. In a few lines: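 Shake-flask partition between pre-saturated n-octanol and PBS at pH 7.4. The aqueous phase was quantified by RP-HPLC on a 4.6 × 50 mm column, eluting with CH3CN/H2O (each with 0.1% TFA) from 10:90 to 100:0 over 10 min.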

A short description of data set [4]: Dissociation constant, pKa of the compound in 1:1 v/v D2O/CD3OD by 1H-NMR spectrometric method. The data set is classed as physicochemical. In a few lines:
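Samples in D2O/CD3OD (1:1 v/v) were adjusted with DCl/NaOD to a series of pH* values, read on a meter calibrated with non-deuterated standards, and 1H-NMR was recorded at 400 MHz. Imidazole proton chemical shifts were plotted against pH* and fitted sigmoidally. The pKa* was converted by pH = 0.929 pH* + 0.42.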

The nature of data set [5]: Drug homolysis in H2O/MeOH buffered with Na2CO3/NaHCO3 at pH 10.3 assessed as activation energy in presence of alkyl radical scavenger TEMPOR by 31P[1H]-NMR analysis.
Data set [6] is described as follows: Drug homolysis in H2O/MeOH buffered with HCl/KCl at pH 2.2 assessed as activation energy in presence of alkyl radical scavenger TEMPOR by 31P[1H]-NMR analysis.
A short description of data set [7]: Drug homolysis in H2O/MeOH buffered with Na2CO3/NaHCO3 at pH 10.3 assessed as rate constant by measuring nitroxide level in presence of alkyl radical scavenger TEMPOR by 31P[1H]-NMR analysis.
Data set [8] is described as follows: Drug homolysis in H2O/MeOH buffered with HEPES/NaCl at pH 7.4 assessed as rate constant by measuring nitroxide level in presence of alkyl radical scavenger TEMPOR by 31P[1H]-NMR analysis.
Data set [9] in a line: Drug homolysis in H2O/MeOH buffered with HCl/KCl at pH 2.2 assessed as rate constant by measuring nitroxide level in presence of alkyl radical scavenger TEMPOR by 31P[1H]-NMR analysis.
The nature of data set [10]: Drug homolysis in H2O/MeOH buffered with HEPES/NaCl at pH 7.4 assessed as activation energy in presence of alkyl radical scavenger TEMPOR by 31P[1H]-NMR analysis.
In data set [11] the test system is U-87 MG. Description: Cytotoxicity against human U87MG cells assessed as reduction in cell survival measured after 72 hrs by MTT assay. It is filed as functional, cell-based. Particulars: for Activity: U-87MG ATCC. In short, it runs like this:
(§1)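 MTT viability on 2D cultures, U87-MG in DMEM and U251-MG in EMEM with […], both with 10% FBS and Pen Strep. 5000 cells seeded, then 72 h exposure to 500, 250, 100, 50, 25, 10 and 5 μM (DMSO at most […]). MTT 0.5 mg/mL for 1 h, formazan in DMSO read at 550 nm. Survival as % of control. IC50 determined graphically. At least triplicate.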

For data set [12], the system named is U-251. Kind of data set: Cytotoxicity against human U251MG cells assessed as reduction in cell survival measured after 72 hrs by MTT assay. It is filed as functional, cell-based. In short, it runs like this: as §1
In general terms: Formazan colour is commonly taken as a measure of viable cells.

Turning to `CCOP(=O)(OCC)C(N(OC(C)c1n(C)cc[n+]1C)C(C)(C)C)C(C)(C)C` (stereo in doubt; form 2) [listing 1 of 2 here], the T in data set [1] was 60 °C. The t1/2 in data set [2] came out at 3.4 h. This molecule also gave a log distribution coefficient (logD) in data set [3] (octanol/water) of 0.5.
Consider `CCOP(=O)(OCC)C(N(OC(C)c1ccncc1)C(C)(C)C)C(C)(C)C` (centres undefined), for which the pKa in data set [4] (1:1 v/v D2O/CD3OD, read-out: pKa) came out at 4.7.
Turning to `CCOP(=O)(OCC)C(N(OC(C)c1nccn1C)C(C)(C)C)C(C)(C)C` (stereo in doubt; form 2), the figures for the Ea in data set [5], in [6] and in data set [10] were 27.9 kcal/mol, 26.1 kcal/mol and 27.1 kcal/mol, respectively. The values for the Kdiss in [7], in data set [8] and in data set [9] were 1.23 ×10⁻³ /s, 1.28 ×10⁻³ /s and 1.8 ×10⁻³ /s, respectively. In addition, the Activity result in [11] and in data set [12] was “Dose-dependent effect” each time.
Regarding `CCOP(=O)(OCC)C(N(OC(C)c1cn(C)c[n+]1C)C(C)(C)C)C(C)(C)C` (stereo in doubt; form 2) [listing 1 of 2 here], the Kdiss in data set [8] was 1.61 ×10⁻³ /s. For the same molecule, the Ea in data set [10] came to 27.7 kcal/mol. Also, the Activity result in data set [11] and in data set [12] was “Dose-dependent effect” each time.
In the case of `CCOP(=O)(OCC)C(N(OC(C)c1ncc[nH]1)C(C)(C)C)C(C)(C)C` (stereo in doubt; form 2), the Ea in [5] worked out at 29.1 kcal/mol; in data set [6] it was 26.6 kcal/mol; in [10] it was 28.2 kcal/mol. The Kdiss in data set [7] was found to be 2.47 ×10⁻⁴ /s; in [8], 2.61 ×10⁻⁴ /s; in [9], 9.16 ×10⁻⁴ /s. Besides, the Activity entry in data set [11] and in [12] was “Dose-dependent effect” throughout.
In the case of `CCOP(=O)(OCC)C(N(OC(C)n1ccnc1)C(C)(C)C)C(C)(C)C` (stereo in doubt; form 2), the pKa in [4] was 5.81.
As to `CCOP(=O)(OCC)C(N(OC(C)c1nccn1C)C(C)(C)C)C(C)(C)C` (stereo in doubt; form 1), the Ea in [5] worked out at 28.7 kcal/mol; in [6], 26.2 kcal/mol; in data set [10], 27.8 kcal/mol. Besides, the Kdiss was 4.31 ×10⁻⁴ /s in [7], 4.76 ×10⁻⁴ /s in data set [8] and 1.51 ×10⁻³ /s in [9]. For the same molecule, the Activity entry in [11] and in [12] was “Dose-dependent effect” each time.
In the case of `CCOP(=O)(OCC)C(N(OC(C)c1n(C)cc[n+]1C)C(C)(C)C)C(C)(C)C` (stereo in doubt; form 1) [listing 1 of 2 here], in data set [8], the Kdiss came to 1.27 ×10⁻³ /s. In addition, the Ea in data set [10] stood at 27.1 kcal/mol. Moreover, the Activity entry in data set [11] and in data set [12] was “Dose-dependent effect” throughout.
As for `CCOP(=O)(OCC)C(N(OC(C)c1c[nH]cn1)C(C)(C)C)C(C)(C)C` (stereo in doubt; form 1), the values for the Ea in data set [5], in [6] and in data set [10] were 29.4 kcal/mol, 28.5 kcal/mol and 29.2 kcal/mol, respectively. The values for the Kdiss in data set [7], in [8] and in data set [9] were 1.53 ×10⁻⁴ /s, 2.08 ×10⁻⁴ /s and 5.23 ×10⁻⁴ /s, respectively. Besides, the Activity result in data set [11] and in [12] was “Dose-dependent effect” throughout.
Take `CCOP(=O)(OCC)C(N(OC(C)c1cn(C)cn1)C(C)(C)C)C(C)(C)C` (stereo in doubt; form 1): the Ea was 30.2 kcal/mol in data set [5], 28.3 kcal/mol in data set [6] and 29.8 kcal/mol in data set [10]. Besides, the values for the Kdiss in [7], in [8] and in [9] were 4.89 ×10⁻⁵ /s, 8.58 ×10⁻⁵ /s and 7.84 ×10⁻⁴ /s, respectively. Moreover, the Activity result in data set [11] and in data set [12] was “Dose-dependent effect” each time.
On to `CCOP(=O)(OCC)C(N(OC(C)c1n(C)cc[n+]1C)C(C)(C)C)C(C)(C)C` (stereo in doubt; form 2) [listing 2 of 2 here], for which the Kdiss in data set [8] was 1.1 ×10⁻³ /s. For the same molecule, in [10], the Ea worked out at 26.4 kcal/mol. Also, the Activity entry in data set [11] and in data set [12] was “Dose-dependent effect” throughout.
The molecule `CCOP(=O)(OCC)C(N(OC(C)n1cc[n+](C)c1)C(C)(C)C)C(C)(C)C` (stereo in doubt; form 2) returned a logD in data set [3] (octanol/water) of 0.3.
With `CCOP(=O)(OCC)C(N(OC(C)c1n(C)cc[n+]1C)C(C)(C)C)C(C)(C)C` (stereo in doubt; form 1) [listing 2 of 2 here], the T in data set [1] amounted to 70 °C. Moreover, the t1/2 in data set [2] amounted to 10 h. Besides, the 50% inhibitory concentration (IC50) in [11] fell in the range of 25 to 380 µM. The molecule further displayed a logD in data set [3] (octanol/water) of -0.2.
Regarding `CCOP(=O)(OCC)C(N(OC(C)c1cn(C)cn1)C(C)(C)C)C(C)(C)C` (stereo in doubt; form 2), the Ea was 30.3 kcal/mol in [5], 28.8 kcal/mol in [6] and 29.5 kcal/mol in data set [10]. Also, the Kdiss in data set [7] came to 4.57 ×10⁻⁵ /s; in data set [8] it was 1.24 ×10⁻⁴ /s; in [9] it was 3.55 ×10⁻⁴ /s. For the same molecule, the Activity result in data set [11] and in [12] was “Dose-dependent effect” each time.
Consider `CCOP(=O)(OCC)C(N(OC(C)c1cn(C)c[n+]1C)C(C)(C)C)C(C)(C)C` (stereo in doubt; form 1) [listing 1 of 2 here], for which the T in data set [1] is 70 °C. Also, the half-life in data set [2] is 25 h. Besides, the half-inhibitory concentration (IC50) in data set [11] is 25 to 380 µM. For the same molecule, the logD in [3] (n-octanol/phosphate buffered saline, read-out: logD) came to 0.8.
For the molecule `CCOP(=O)(OCC)C(N(OC(C)c1cc[n+](C)cc1)C(C)(C)C)C(C)(C)C` (centres undefined), in [2], the half-life amounted to 0.75 h. For the same molecule, in data set [11], the IC50 turned out to be 250 µM.
Consider `CCOP(=O)(OCC)C(N(OC(C)c1ncc[nH]1)C(C)(C)C)C(C)(C)C` (stereo in doubt; form 1), for which the values for the Ea in data set [5], in data set [6] and in [10] were 29.2 kcal/mol, 26.7 kcal/mol and 28.4 kcal/mol, respectively. For the same molecule, the Kdiss in data set [7] was 1.97 ×10⁻⁴ /s; in [8], 2 ×10⁻⁴ /s; in data set [9] it was 7.47 ×10⁻⁴ /s. The Activity entry in data set [11] and in data set [12] was “Dose-dependent effect” in each case.
Turning to `CCOP(=O)(OCC)C(N(OC(C)c1cn(C)c[n+]1C)C(C)(C)C)C(C)(C)C` (stereo in doubt; form 1) [listing 2 of 2 here], the Kdiss in data set [8] was determined as 5.73 ×10⁻⁴ /s. In addition, in [10], the Ea came to 27.7 kcal/mol. For the same molecule, the Activity entry in [11] and in data set [12] was “Dose-dependent effect” throughout.
For the molecule `CCOP(=O)(OCC)C(N(OC(C)c1c[nH]cn1)C(C)(C)C)C(C)(C)C` (stereo in doubt; form 2), the Ea worked out at 29.5 kcal/mol in data set [5], 29 kcal/mol in data set [6] and 29.2 kcal/mol in data set [10]. Besides, the Kdiss in data set [7] worked out at 4.07 ×10⁻⁵ /s; in data set [8] it was 1.95 ×10⁻⁴ /s; in data set [9], 2.8 ×10⁻⁴ /s. The Activity entry in data set [11] and in data set [12] was “Dose-dependent effect” each time.
Consider `CCOP(=O)(OCC)C(N(OC(C)n1cc[n+](C)c1)C(C)(C)C)C(C)(C)C` (stereo in doubt; form 1), for which the T in [1] came out at 100 °C. Further, in data set [2], the t1/2 worked out at 5 yr. Further, the IC50 in [11] fell in the range of 25 to 380 µM. The molecule also gave a logD in data set [3] (octanol/water) of -0.1.
`Cn1nnc2c(C(N)=O)ncn2c1=O` [TEMOZOLOMIDE]: the half-maximal inhibitory concentration (IC50) in data set [12] (U-251, 72 h) was found to be 455 µM.
For the molecule `CCOP(=O)(OCC)C(N(OC(C)c1cn(C)c[n+]1C)C(C)(C)C)C(C)(C)C` (stereo in doubt; form 2) [listing 2 of 2 here], in [1], the T stood at 80 °C. In data set [2], the t1/2 came to 29 h. This molecule displayed a logD in [3] (octanol/water) of 0.4.

The term logD denotes the decadic logarithm of the distribution of all forms, ionised or not, between an organic phase and buffer at a given pH. Broadly, the pKa is the negative logarithm of the acid dissociation constant. In general, IC50 refers to the concentration that inhibits the measured activity by half. One may read the half-life as how long it takes for the measured level to halve.
